Test results published in ChEMBL document CHEMBL3108738, “The chemical and biological potential of C ring modified triterpenoids” (Eur J Med Chem, 2014).
Active and inactive are the calls of the source. The rule behind the calls is not given here.

What was measured:
[1] = system: A549; experiment: Cytotoxicity against human A549 cells after 96 hrs by SRB assay; assay type: functional, cell-based; details: A549, 96 h
[2] = system: NIH3T3; experiment: Cytotoxicity against mouse NIH/3T3 cells after 96 hrs by SRB assay; assay type: ADME, cell-based; details: NIH3T3, 96 h
[3] = system: A2780; experiment: Cytotoxicity against human A2780 cells after 96 hrs by SRB assay; assay type: functional, cell-based; details: A2780, 96 h
[4] = system: HT-29; experiment: Cytotoxicity against human HT-29 cells after 96 hrs by SRB assay; assay type: functional, cell-based; details: HT-29, 96 h
[5] = system: 8505C; experiment: cells; assay type: functional, cell-based; details: Homo sapiens, 96 h
[6] = Cytotoxicity against human 518A2 cells after 96 hrs by SRB assay; assay type: functional, cell-based; details: 518A2, 96 h
[7] = system: A2780; experiment: Induction of apoptosis in human A2780 cells assessed as secondary necrotic cells at 30 uM after 24 hrs by annexin V/propidium iodide staining-based FACS analysis (reference value: 9.71%); assay type: functional
[8] = system: A2780; experiment: Induction of apoptosis in human A2780 cells assessed as vital cells at 30 uM after 24 hrs by annexin V/propidium iodide staining-based FACS analysis (reference value: 82.15%); assay type: functional
[9] = system: A2780; experiment: Cell cycle arrest in human A2780 cells at 30 uM by propidium iodide staining-based FACS analysis; assay type: functional
[10] = system: A2780; experiment: Cell cycle arrest in human A2780 cells assessed as accumulation at G1 phase at 30 uM by propidium iodide staining-based FACS analysis (reference value: 51.839 %); assay type: functional
[11] = system: A2780; experiment: Cell cycle arrest in human A2780 cells assessed as accumulation at S phase at 30 uM by propidium iodide staining-based FACS analysis (reference value: 32.439 %); assay type: functional
[12] = system: A2780; experiment: Induction of apoptosis in human A2780 cells assessed as necrotic cells at 30 uM after 24 hrs by annexin V/propidium iodide staining-based FACS analysis (reference value: 1.78%); assay type: functional
[13] = system: MCF7; experiment: Cytotoxicity against human MCF7 cells after 96 hrs by SRB assay; assay type: functional, cell-based; details: MCF7, 96 h
[14] = system: A2780; experiment: Cell cycle arrest in human A2780 cells assessed as accumulation at G2 phase at 30 uM by propidium iodide staining-based FACS analysis (reference value: 15.721 %); assay type: functional
[15] = system: A2780; experiment: Induction of apoptosis in human A2780 cells assessed as necrotic cells at 30 uM after 24 hrs by annexin V/propidium iodide staining-based FACS analysis (reference value: 6.37%); assay type: functional
[16] = system: A2780; experiment: Induction of apoptosis in human A2780 cells assessed as DNA ladder formation at 30 uM after 24 hrs by electrophoresis; assay type: functional, cell-based
In short: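 A2780 cells were exposed to 30 µM compound for 24 h. Floating (dead) cells were collected and washed with PBS, and DNA fragmentation was examined by gel laddering alongside an untreated control.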

[17] = system: A2780; experiment: Induction of apoptosis in human A2780 cells at 30 uM after 24 hrs by annexin V/propidium iodide staining-based FACS analysis; assay type: functional
[18] = system: A2780; experiment: Cell cycle arrest in human A2780 cells assessed as reduction of G2/M phase at 30 uM by propidium iodide staining-based FACS analysis; assay type: functional

Structure (SMILES)	IC50 [1] [µM]	IC50 [2] [µM]	IC50 [3] [µM]	IC50 [4] [µM]	IC50 [5] [µM]	IC50 [6] [µM]	Activity [7] [%]	Activity [8] [%]	Activity [9]	Activity [10] [%]	Activity [11] [%]	Activity [12] [%]	IC50 [13] [µM]	Activity [14] [%]	Activity [15] [%]	Activity [16]	Activity [17]	Activity [18]
CC1(C)CC[C@@]23CC[C@]4(C)[C@@](OC2=O)([C@@H]3C1)[C@@H](Cl)C[C@@H]1[C@@]2(C)C[C@@H](O)[C@H](O)C(C)(C)[C@@H]2CC[C@]14C	33.1	> 90	34.2	510	18	–	–	–	–	–	–	–	–	–	–	–	–	–
COC(=O)[C@]12CCC(C)(C)C[C@H]1C1=CC[C@@H]3[C@@]4(C)CC[C@H](OC(C)=O)C(C)(C)[C@@H]4CC[C@@]3(C)[C@]1(C)CC2	26.1	34.3	8.6	26.7	20.5	34.1	9.43	72.47	inactive	55.294	28.805	2.41	16.7	15.901	15.68	–	–	–
CC1(C)CC[C@@]23CC[C@]4(C)[C@@](OC2=O)([C@@H]3C1)[C@@H](I)C[C@@H]1[C@@]2(C)C[C@@H](O)[C@H](O)C(C)(C)[C@@H]2CC[C@]14C	34.4	80.2	31.5	> 90	72.1	–	–	–	–	–	–	–	–	–	–	–	–	–
CC1(C)CC[C@@]23CC[C@]4(C)[C@@](OC2=O)([C@@H]3C1)[C@@H](Br)C[C@@H]1[C@@]2(C)C[C@@H](O)[C@H](O)C(C)(C)[C@@H]2CC[C@]14C	29.1	43.1	25.9	> 90	36.5	–	–	–	–	–	–	–	–	–	–	–	–	–
CC1(C)CC[C@]2(C(=O)OCc3ccccc3)CC[C@]3(C)C(=CC[C@@H]4[C@@]5(C)CC[C@H](O)C(C)(C)[C@@H]5CC[C@]43C)[C@@H]2C1	28	22.4	23	28.7	29.1	28	–	–	–	–	–	–	15.8	–	–	–	–	–
COC(=O)[C@]12CCC(C)(C)C[C@H]1C1=CC[C@@H]3[C@@]4(C)C[C@@H](O)[C@H](O)C(C)(C)[C@@H]4CC[C@@]3(C)[C@]1(C)CC2 [MASLINIC ACID METHYL ESTER]	–	–	17.8	–	–	–	–	–	–	–	–	–	–	–	–	–	–	–
CC(=O)O[C@H]1CC[C@]2(C)[C@H]3C[C@H](O)[C@]45OC(=O)[C@@]6(CCC(C)(C)C[C@H]64)CC[C@@]5(C)[C@]3(C)CC[C@H]2C1(C)C	> 90	85.7	63.2	> 90	> 90	> 90	11.89	74.74	inactive	51.879	32.261	1.54	> 90	15.86	11.84	–	–	–
COC(=O)[C@]12CC[C@@H](C)[C@H](C)[C@H]1C1=CC[C@@H]3[C@@]4(C)CC[C@H](O)C(C)(C)[C@@H]4CC[C@@]3(C)[C@]1(C)CC2 [METHYL URSOLATE]	20.2	–	15.3	25.4	20.6	17.7	–	–	–	–	–	–	22.2	–	–	–	–	–
CC1(C)CC[C@@]23CC[C@]4(C)[C@@](OC2=O)([C@@H]3C1)[C@@H](O)C[C@@H]1[C@@]2(C)C[C@@H](O)[C@H](O)C(C)(C)[C@@H]2CC[C@]14C	> 90	22.1	39.9	92.8	> 90	78.4	–	–	–	–	–	–	> 90	–	–	–	–	–
CC1(C)CC[C@]2(C(=O)OCc3ccccc3)CC[C@]3(C)[C@H](C(=O)C[C@@H]4[C@@]5(C)CC[C@H](O)C(C)(C)[C@@H]5CC[C@]43C)[C@@H]2C1	–	–	–	–	–	–	11.08	74.47	–	–	–	0.62	–	–	13.82	–	–	–
COC(=O)[C@]12CCC(C)(C)C[C@H]1C1=CC(=O)[C@@H]3[C@@]4(C)CC[C@H](O)C(C)(C)[C@@H]4CC[C@@]3(C)[C@]1(C)CC2	15.1	24.8	6.6	18.5	13	15.6	29.68	33.08	–	–	–	3.11	21.3	–	34.13	Active	>50%	–
COC(=O)[C@]12CCC(C)(C)C[C@H]1C1=CC(=O)[C@@H]3[C@@]4(C)CC[C@H](OC(C)=O)C(C)(C)[C@@H]4CC[C@@]3(C)[C@]1(C)CC2	66.1	33.6	40	29.4	16.2	24.1	12.57	72.75	–	56.831	25.334	1.4	–	17.835	13.28	–	–	–
COC(=O)[C@]12CCC(C)(C)C[C@H]1C1=C(O)C(=O)[C@@H]3[C@@]4(C)CC[C@H](O)C(C)(C)[C@@H]4CC[C@@]3(C)[C@]1(C)CC2	25.6	25.8	17.5	15.3	23.3	21.2	19.74	25.72	–	59.438	21.594	6.65	25.8	18.968	48.08	–	>50%	–
COC(=O)[C@]12CCC(C)(C)C[C@H]1C1=CC[C@@H]3[C@@]4(C)C[C@@H](OC(C)=O)[C@H](OC(C)=O)C(C)(C)[C@@H]4CC[C@@]3(C)[C@]1(C)CC2	7.8	30.5	6.8	26.3	13.3	8.6	–	–	–	–	–	–	> 30	–	–	–	–	–
CC1(C)CC[C@]2(C(=O)O)CC[C@]3(C)C(=CC[C@@H]4[C@@]5(C)C[C@@H](O)[C@H](O)C(C)(C)[C@@H]5CC[C@]43C)[C@@H]2C1 [MASLINIC ACID]	–	21.4	–	–	–	–	–	–	–	–	–	–	16.6	–	–	–	–	–
CC(=O)O[C@H]1CC[C@]2(C)[C@H]3CC(=O)[C@@H]4[C@@H]5CC(C)(C)CC[C@]5(C(=O)OCc5ccccc5)CC[C@@]4(C)[C@]3(C)CC[C@H]2C1(C)C	69.1	> 90	19.8	> 90	41.9	73.2	–	–	–	58.015	40.927	–	> 90	1.057	–	–	–	Active
COC(=O)[C@]12CCC(C)(C)C[C@H]1[C@H]1C(=O)C[C@@H]3[C@@]4(C)C[C@@H](OC(C)=O)[C@H](OC(C)=O)C(C)(C)[C@@H]4CC[C@@]3(C)[C@]1(C)CC2	14.1	31.7	11.6	17.6	10.3	9.6	–	–	–	–	–	–	23.8	–	–	–	–	–
CC1(C)CC[C@]2(C(=O)O)CC[C@]3(C)C(=CC[C@@H]4[C@@]5(C)CC[C@H](O)C(C)(C)[C@@H]5CC[C@]43C)[C@@H]2C1 [OLEANOLIC_ACID]	72.3	76.4	14	38.8	> 60	> 60	–	–	–	–	–	–	> 60	–	–	–	–	–
CN[C@@H]1C[C@H]2O[C@@](C)([C@@H]1OC)n1c3ccccc3c3c4c(c5c6ccccc6n2c5c31)C(=O)NC4 [STAUROSPORINE]	–	–	–	–	–	–	–	–	–	–	–	–	0.4	–	–	–	–	–
CC(=O)O[C@H]1CC[C@]2(C)[C@H]3C[C@H](OC(C)=O)[C@]45OC(=O)[C@@]6(CCC(C)(C)C[C@H]64)CC[C@@]5(C)[C@]3(C)CC[C@H]2C1(C)C	6.6	7.2	5.6	14.1	7	6.8	18.67	44.89	inactive	56.115	27.288	3.78	18.5	16.597	32.66	Active	Active	–
